{"source": "ChEMBL document CHEMBL1949537", "about": "“Structure-activity studies on the anti-proliferation activity of ajoene analogues in WHCO1 oesophageal cancer cells” (Eur J Med Chem, 2012)", "key": {"[1]": {"assay": "Antiproliferative activity against human WHCO1 cells after 48 hrs by MTT assay", "format": "functional, cell-based", "details": "WHCO1, 48 h", "procedure,_shortened": "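WHCO1 cells (oesophageal SCC line) kept in DMEM with 10% FBS, no antibiotics, 37 °C, 5% CO2. Seeded 2 × 10^3 cells/well, dosed next day at 0.5–200 µM in 0.1% DMSO final; DMSO-only controls. After 48 h, MTT added for 4 h, then SLS/HCl overnight, A595 read. IC50 from variable-slope sigmoidal fit; mean ± SD of three independent determinations.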"}, "[2]": {"system": "WHCO1", "assay": "Growth inhibition of human WHCO1 cells at 34 uM after 6 days by Roche xCelligence method", "format": "functional, cell-based", "procedure,_shortened": "(§1)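 Real-time impedance (xCelligence) of WHCO1 cells seeded at 5000/well. Compound added 24 h after plating in 0.1% DMSO at 34, 100 or 113 µM; DMSO-only controls. Growth then tracked continuously for a further six days. Each curve is the average of three replicates.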"}, "[3]": {"assay": "Ratio of Z-ajeone IC50 to compound IC50 for human WHCO1 cells", "format": "functional"}, "[4]": {"system": "WHCO1", "assay": "Growth inhibition of human WHCO1 cells at 10 uM up to 5 days by Roche xCelligence method", "format": "functional, cell-based", "procedure,_shortened": "(§2)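 xCelligence impedance monitoring of WHCO1 growth: 2500 cells/well, treated 24 h after plating with 10 µM compound in 0.1% DMSO. DMSO-only controls. Growth followed continuously as impedance; the system records for up to seven days.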"}, "[5]": {"system": "WHCO1", "assay": "Growth inhibition of human WHCO1 cells at 100 uM after 6 days by Roche xCelligence method", "format": "functional, cell-based", "procedure,_shortened": "as §1"}, "[6]": {"assay": "Induction of cell cycle arrest in human WHCO1 cells assessed as G0/G1 phase cells at 10 uM after 16 hrs by flow cytometry (reference value: 29.2 +/- 5.2%)", "format": "functional"}, "[7]": {"assay": "Induction of cell cycle arrest in human WHCO1 cells assessed as S phase cells at 10 uM after 16 hrs by flow cytometry (reference value: 45.3 +/- 1.9%)", "format": "functional"}, "[8]": {"assay": "Induction of cell cycle arrest in human WHCO1 cells assessed as G2/M phase cells at 10 uM after 16 hrs by flow cytometry (reference value: 25.5 +/- 3.7%)", "format": "functional"}, "[9]": {"system": "WHCO1", "assay": "Induction of apoptosis in human WHCO1 cells at 10 uM after 16 hrs by Roche cell death ELISA method", "format": "functional, cell-based", "procedure,_shortened": "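Quadruplicate wells of 5 × 10^3 WHCO1 cells dosed next day at 10 µM in 0.1% DMSO for 16 h; DMSO-only controls. Cytoplasmic fraction assayed for histone-associated DNA fragments by sandwich ELISA (anti-histone-biotin/anti-DNA-POD, 2 h at room temperature, ABTS 15 min). Absorbance read at 405 and 495 nm.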"}, "[10]": {"assay": "Induction of apoptosis in human WHCO1 cells assessed as caspase 3 activation using Ac-DEVD-AFC as substrate at 25 uM after 24 hrs by fluorimetry relative to control", "format": "functional", "procedure,_shortened": "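WHCO1 cells (1.8 × 10^6) seeded in triplicate and dosed next day at 25 µM with 0.1% DMSO for 24 h. Controls received medium or 0.1% DMSO. Lysates captured on anti-caspase-3 coated wells for 1 h at 37 °C, then fluorogenic substrate added. Fluorescence (ex 390/em 505 nm) read at 0 and 120 min at 37 °C; activity is the ΔFU.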"}, "[11]": {"system": "WHCO1", "assay": "Growth inhibition of human WHCO1 cells at 113 uM after 6 days by Roche xCelligence method", "format": "functional, cell-based", "procedure,_shortened": "as §1"}, "[12]": {"system": "WHCO1", "assay": "Growth inhibition of human WHCO1 cells at 10 uM up to 2 days by Roche xCelligence method", "format": "functional, cell-based", "details": "in the assay text read “up to 5 days” for “up to 2 days”", "procedure,_shortened": "as §2"}}, "note": "Activity calls are given as the source filed them. The rule behind the calls is not given here.", "data": [{"compound": "CCCSS/C=C\\C[S+]([O-])CCC", "note": "(stereo not drawn)", "values": [{"measurement": "IC50", "setting": "[1]", "value": 18, "unit": "µM"}]}, {"compound": "COc1ccc(CSSCCC[S+]([O-])Cc2ccc(OC)cc2)cc1", "note": "(stereo not drawn)", "values": [{"measurement": "IC50", "setting": "[1]", "value": 16, "unit": "µM"}, {"measurement": "growth inhibition (GI)", "setting": "[2]", "value": "Active"}]}, {"compound": "O=c1[nH]cc(F)c(=O)[nH]1", "note": "[FLUOROURACIL]", "values": [{"measurement": "IC50", "setting": "[1]", "value": 7.9, "unit": "µM"}]}, {"compound": "COc1ccc(CSSC=CC[S+]([O-])Cc2ccc(OC)cc2)cc1", "note": "(stereo not drawn)", "values": [{"measurement": "IC50", "setting": "[1]", "value": 2.1, "unit": "µM"}, {"measurement": "Ratio IC50", "setting": "[3]", "value": 12}, {"measurement": "growth inhibition (GI)", "setting": "[4]", "value": "Active"}, {"measurement": "growth inhibition (GI)", "setting": "[5]", "value": "Active"}, {"measurement": "Activity", "setting": "[6]", "value": 8.03, "unit": "%"}, {"measurement": "Activity", "setting": "[7]", "value": 13.5, "unit": "%"}, {"measurement": "Activity", "setting": "[8]", "value": 78.6, "unit": "%"}, {"measurement": "Activity", "setting": "[9]", "value": "Active"}, {"measurement": "fold change (FC)", "setting": "[10]", "value": 3}]}, {"compound": "COc1ccc(CSCC=CSSCc2ccc(OC)cc2)cc1", "values": [{"measurement": "IC50", "setting": "[1]", "value": 0.7, "unit": "µM"}, {"measurement": "growth inhibition (GI)", "setting": "[2]", "value": "Active"}, {"measurement": "Activity", "setting": "[6]", "value": 9.73, "unit": "%"}, {"measurement": "Activity", "setting": "[7]", "value": 15.9, "unit": "%"}, {"measurement": "Activity", "setting": "[8]", "value": 74.4, "unit": "%"}, {"measurement": "Activity", "setting": "[9]", "value": "Active"}]}, {"compound": "C=CCSS/C=C/C[S+]([O-])CCCO", "note": "(stereo not drawn)", "values": [{"measurement": "IC50", "setting": "[1]", "value": 27, "unit": "µM"}]}, {"compound": "COc1ccc(CS/C=C\\C[S+]([O-])Cc2ccc(OC)cc2)cc1", "note": "(stereo not drawn)", "values": [{"measurement": "IC50", "setting": "[1]", "value": "> 200", "unit": "µM"}, {"measurement": "growth inhibition (GI)", "setting": "[2]", "value": "inactive"}, {"measurement": "Activity", "setting": "[6]", "value": 19.5, "unit": "%"}, {"measurement": "Activity", "setting": "[7]", "value": 63.1, "unit": "%"}, {"measurement": "Activity", "setting": "[8]", "value": 17.4, "unit": "%"}]}, {"compound": "COc1ccc(C[S+]([O-])CC=CSSCc2ccccc2)cc1", "note": "(mixture of isomers)", "values": [{"measurement": "IC50", "setting": "[1]", "value": 3.1, "unit": "µM"}]}, {"compound": "C=CCSSC=CC[S+]([O-])Cc1ccc(OC)cc1", "note": "(mixture of isomers)", "values": [{"measurement": "IC50", "setting": "[1]", "value": 7.4, "unit": "µM"}]}, {"compound": "C=CCSS/C=C/C[S+]([O-])CCC", "note": "(stereo not drawn)", "values": [{"measurement": "IC50", "setting": "[1]", "value": 37, "unit": "µM"}]}, {"compound": "COc1ccc(CSCCCSSCc2ccc(OC)cc2)cc1", "values": [{"measurement": "IC50", "setting": "[1]", "value": "> 200", "unit": "µM"}, {"measurement": "growth inhibition (GI)", "setting": "[11]", "value": "inactive"}]}, {"compound": "C=CCSS/C=C/C[S+]([O-])CCCOCc1ccc(OC)cc1", "note": "(stereo not drawn)", "values": [{"measurement": "IC50", "setting": "[1]", "value": 18, "unit": "µM"}]}, {"compound": "C=CCSS/C=C\\C[S+]([O-])CCCOCc1ccc(OC)cc1", "note": "(stereo not drawn)", "values": [{"measurement": "IC50", "setting": "[1]", "value": 21, "unit": "µM"}]}, {"compound": "COc1ccc(CSC=CCSCc2ccc(OC)cc2)cc1", "values": [{"measurement": "IC50", "setting": "[1]", "value": "> 200", "unit": "µM"}, {"measurement": "growth inhibition (GI)", "setting": "[11]", "value": "inactive"}]}, {"compound": "C=CCSSC=CC[S+]([O-])Cc1ccccc1", "note": "(mixture of isomers)", "values": [{"measurement": "IC50", "setting": "[1]", "value": 8.9, "unit": "µM"}]}, {"compound": "C=CCSSC=CC[S+]([O-])C(C)(C)C", "note": "(mixture of isomers)", "values": [{"measurement": "IC50", "setting": "[1]", "value": 23, "unit": "µM"}]}, {"compound": "C=CCSS/C=C\\C[S+]([O-])CCCN1C(=O)c2ccccc2C1=O", "note": "(stereo not drawn)", "values": [{"measurement": "IC50", "setting": "[1]", "value": 33, "unit": "µM"}]}, {"compound": "CCCSS/C=C/C[S+]([O-])CCC", "note": "(stereo not drawn)", "values": [{"measurement": "IC50", "setting": "[1]", "value": 24, "unit": "µM"}]}, {"compound": "C=CCSS/C=C\\C[S+]([O-])CCC", "note": "(stereo not drawn)", "values": [{"measurement": "IC50", "setting": "[1]", "value": 23, "unit": "µM"}]}, {"compound": "C=CCSS/C=C/C[S+]([O-])CC=C", "note": "(stereo not drawn) [AJOENE]", "values": [{"measurement": "IC50", "setting": "[1]", "value": 39, "unit": "µM"}, {"measurement": "growth inhibition (GI)", "setting": "[12]", "value": "inactive"}]}, {"compound": "C=CCSS/C=C/C[S+]([O-])CCCN1C(=O)c2ccccc2C1=O", "note": "(stereo not drawn)", "values": [{"measurement": "IC50", "setting": "[1]", "value": 68, "unit": "µM"}]}, {"compound": "CCC[S+]([O-])C/C=C\\SSC", "note": "(stereo not drawn)", "values": [{"measurement": "IC50", "setting": "[1]", "value": 26, "unit": "µM"}]}, {"compound": "C=CCSS/C=C\\C[S+]([O-])CC=C", "note": "(stereo not drawn) [(Z)-Ajoene]", "values": [{"measurement": "IC50", "setting": "[1]", "value": 25, "unit": "µM"}, {"measurement": "growth inhibition (GI)", "setting": "[12]", "value": "inactive"}]}, {"compound": "CCC[S+]([O-])C/C=C/SSC", "note": "(stereo not drawn)", "values": [{"measurement": "IC50", "setting": "[1]", "value": 28, "unit": "µM"}]}, {"compound": "COc1ccc(C[S+]([O-])CC=CSSCc2ccc(F)cc2)cc1", "note": "(mixture of isomers)", "values": [{"measurement": "IC50", "setting": "[1]", "value": 16, "unit": "µM"}]}, {"compound": "C=CCSS/C=C\\C[S+]([O-])CCCO", "note": "(stereo not drawn)", "values": [{"measurement": "IC50", "setting": "[1]", "value": 38, "unit": "µM"}]}, {"compound": "COc1ccc(CS/C=C/C[S+]([O-])Cc2ccc(OC)cc2)cc1", "note": "(stereo not drawn)", "values": [{"measurement": "IC50", "setting": "[1]", "value": "> 200", "unit": "µM"}, {"measurement": "growth inhibition (GI)", "setting": "[2]", "value": "inactive"}, {"measurement": "Activity", "setting": "[6]", "value": 21.5, "unit": "%"}, {"measurement": "Activity", "setting": "[7]", "value": 67, "unit": "%"}, {"measurement": "Activity", "setting": "[8]", "value": 11.4, "unit": "%"}]}]}
